Experimental data reported in ChEMBL document CHEMBL1153263, “3-Acrylamide-4-aryloxyindoles: synthesis, biological evaluation and metabolic stability of potent and selective EP3 receptor antagonists” (Bioorg Med Chem Lett, 2009).

How the values were obtained:
Prostacyclin receptor = Prostacyclin receptor (Homo sapiens, UniProt P43119); assay: Displacement of radioligand from IP receptor
[1] = Metabolic stability in monkey liver microsome assessed as compound remaining at 5 uM after 30 mins; assay type: ADME, Macaca mulatta; conditions: rhesus monkey, liver microsomes; read-out: Stability
In short: (§1)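 Liver microsomes at 0.8 mg/mL protein incubated with compound at 5 µM. Percent parent remaining after 30 min measured by LC–MS/MS.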

Brain = assay: Brain concentration in NMRI mouse at 2 mg/kg, iv; assay type: ADME, organism-based; parameters: dose 2 mg/kg, route intravenous; conditions: in vivo
In short: (§2)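 Mouse iv exposure screen. Plasma and brain concentrations sampled 15 min after dosing.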

[2] = biological target: Prostaglandin F2-alpha receptor (Homo sapiens, UniProt P43088); assay: Displacement of radioligand from FP receptor
[3] = Metabolic stability in dog liver microsome assessed as compound remaining at 5 uM after 30 mins; assay type: ADME, Canis lupus familiaris; conditions: liver microsomes, read-out: Stability; in short: as §1
[4] = biological target: T1, Prostaglandin E2 receptor EP1 subtype (Homo sapiens, UniProt P34995); assay: Displacement of radioligand from EP1 receptor
T1 sequence (P34995 whole entry): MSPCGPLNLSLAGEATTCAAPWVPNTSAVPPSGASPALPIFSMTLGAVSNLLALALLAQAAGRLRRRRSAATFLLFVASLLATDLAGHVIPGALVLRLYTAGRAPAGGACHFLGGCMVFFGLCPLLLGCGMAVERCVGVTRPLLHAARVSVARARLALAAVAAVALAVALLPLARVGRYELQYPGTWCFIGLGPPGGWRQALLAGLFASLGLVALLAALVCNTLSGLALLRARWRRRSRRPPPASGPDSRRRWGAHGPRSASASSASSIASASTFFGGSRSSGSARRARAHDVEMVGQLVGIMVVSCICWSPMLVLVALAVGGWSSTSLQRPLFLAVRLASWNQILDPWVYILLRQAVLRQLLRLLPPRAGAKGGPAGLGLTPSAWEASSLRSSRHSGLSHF

Mus musculus = assay: Plasma concentration in NMRI mouse at 2 mg/kg, iv; assay type: ADME, organism-based; parameters: dose 2 mg/kg, route intravenous; conditions: in vivo; in short: as §2
[5] = biological target: Prostaglandin E2 receptor EP2 subtype (Homo sapiens, UniProt P43116); assay: Displacement of radioligand from EP2 receptor
[6] = Metabolic stability in rat liver microsome assessed as compound remaining at 5 uM after 30 mins; assay type: ADME; conditions: liver microsomes, read-out: Stability; in short: as §1
[7] = biological target: Prostaglandin E2 receptor EP4 subtype (Homo sapiens, UniProt P35408); assay: Displacement of radioligand from EP4 receptor
[8] = Metabolic stability in mouse liver microsome assessed as compound remaining at 5 uM after 30 mins; assay type: ADME; conditions: liver microsomes, read-out: Stability; in short: as §1
[9] = Antiplatelet activity against rat platelet assessed as platelet aggregation; assay type: functional, cell-based
[10] = biological target: T2, Prostaglandin E2 receptor EP3 subtype (Homo sapiens, UniProt P43115); assay: Displacement of [3H]PGE2 from human EP3 receptor at 20 uM in presence of 10% human serum
T2 sequence (P43115 whole entry): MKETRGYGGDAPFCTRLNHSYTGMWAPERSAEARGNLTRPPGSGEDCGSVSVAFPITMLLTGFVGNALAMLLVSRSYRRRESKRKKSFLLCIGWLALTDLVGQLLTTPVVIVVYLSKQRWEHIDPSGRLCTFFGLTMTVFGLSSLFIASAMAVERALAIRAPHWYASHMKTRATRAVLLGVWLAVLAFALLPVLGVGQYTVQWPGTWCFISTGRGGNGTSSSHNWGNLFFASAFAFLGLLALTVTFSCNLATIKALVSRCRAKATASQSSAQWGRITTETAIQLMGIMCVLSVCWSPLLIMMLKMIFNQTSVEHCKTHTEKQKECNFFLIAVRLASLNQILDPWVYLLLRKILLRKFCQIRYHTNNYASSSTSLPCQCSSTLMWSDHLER

[11] = Metabolic stability in human liver microsome assessed as compound remaining at 5 uM after 30 mins; assay type: ADME; conditions: liver microsomes, read-out: Stability; in short: as §1
[12] = biological target: T3, Prostaglandin E2 receptor EP3 subtype (Homo sapiens) (UniProt P43115); assay: Ratio IC50 for human EP3 receptor in presence of human serum to IC50 for human EP3 in absence of human serum
T3 sequence (whole entry): T2 sequence (P43115 whole entry)

[13] = biological target: T2, Prostaglandin E2 receptor EP3 subtype; assay: Displacement of [3H]PGE2 from human EP3 receptor at 20 uM in presence of normal buffer
[14] = biological target: T2, Prostaglandin E2 receptor EP3 subtype; assay: Antagonist activity at human EP3-2 receptor expressed in CHOK1 cells; assay type: functional, cell-based, CHO-K1
In short: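 Stably transfected CHO-K1 cells expressing hEP3II, plated at 10⁵ cells/well and cultured overnight at 37 °C, 5% CO2. Washed with PBS, pre-incubated 30 min at 37 °C in serum-free medium with 1 mM IBMX. Stimulated with PGE2 (5×10⁻⁹ M) plus forskolin (5×10⁻⁶ M) ± compound (10⁻⁴–10⁻¹³ M) for 10 min at 37 °C. cAMP measured by EIA; EC50 from sigmoid non-linear regression.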

[15] = Antiplatelet activity against human platelet assessed as platelet aggregation; assay type: functional, cell-based

Sequence of Prostaglandin F2-alpha receptor (P43088 whole entry): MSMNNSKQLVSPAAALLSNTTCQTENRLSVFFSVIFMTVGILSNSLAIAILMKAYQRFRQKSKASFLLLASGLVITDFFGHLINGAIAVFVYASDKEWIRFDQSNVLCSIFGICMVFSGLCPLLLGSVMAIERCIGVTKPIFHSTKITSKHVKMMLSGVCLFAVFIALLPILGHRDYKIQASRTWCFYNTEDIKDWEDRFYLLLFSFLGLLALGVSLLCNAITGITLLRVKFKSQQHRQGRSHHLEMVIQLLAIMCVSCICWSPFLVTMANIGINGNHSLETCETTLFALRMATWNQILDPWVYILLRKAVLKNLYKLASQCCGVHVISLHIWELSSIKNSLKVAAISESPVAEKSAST
Sequence of Prostaglandin E2 receptor EP2 subtype (P43116 whole entry): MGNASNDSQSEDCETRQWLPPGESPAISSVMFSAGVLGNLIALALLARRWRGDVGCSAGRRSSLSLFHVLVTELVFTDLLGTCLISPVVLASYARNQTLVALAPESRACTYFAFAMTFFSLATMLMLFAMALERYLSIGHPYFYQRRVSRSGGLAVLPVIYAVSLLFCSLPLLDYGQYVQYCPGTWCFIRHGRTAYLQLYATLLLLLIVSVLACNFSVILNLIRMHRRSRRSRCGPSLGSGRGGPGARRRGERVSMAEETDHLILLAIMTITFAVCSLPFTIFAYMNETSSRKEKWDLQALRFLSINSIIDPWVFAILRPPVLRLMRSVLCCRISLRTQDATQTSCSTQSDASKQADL
Sequence of Prostaglandin E2 receptor EP4 subtype (P35408 whole entry): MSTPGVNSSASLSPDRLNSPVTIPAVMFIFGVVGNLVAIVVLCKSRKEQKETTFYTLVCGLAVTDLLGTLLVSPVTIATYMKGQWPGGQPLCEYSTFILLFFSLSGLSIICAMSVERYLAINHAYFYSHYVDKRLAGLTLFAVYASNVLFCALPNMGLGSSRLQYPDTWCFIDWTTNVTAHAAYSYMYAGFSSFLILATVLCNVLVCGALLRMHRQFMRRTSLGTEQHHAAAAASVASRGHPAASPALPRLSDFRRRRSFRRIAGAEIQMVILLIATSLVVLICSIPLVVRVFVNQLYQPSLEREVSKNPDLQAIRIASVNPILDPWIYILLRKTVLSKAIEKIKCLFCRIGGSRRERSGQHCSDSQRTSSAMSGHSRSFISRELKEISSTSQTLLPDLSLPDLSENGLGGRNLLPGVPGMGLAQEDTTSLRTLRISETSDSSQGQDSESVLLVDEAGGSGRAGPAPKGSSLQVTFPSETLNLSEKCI
Sequence of Prostacyclin receptor (P43119 whole entry): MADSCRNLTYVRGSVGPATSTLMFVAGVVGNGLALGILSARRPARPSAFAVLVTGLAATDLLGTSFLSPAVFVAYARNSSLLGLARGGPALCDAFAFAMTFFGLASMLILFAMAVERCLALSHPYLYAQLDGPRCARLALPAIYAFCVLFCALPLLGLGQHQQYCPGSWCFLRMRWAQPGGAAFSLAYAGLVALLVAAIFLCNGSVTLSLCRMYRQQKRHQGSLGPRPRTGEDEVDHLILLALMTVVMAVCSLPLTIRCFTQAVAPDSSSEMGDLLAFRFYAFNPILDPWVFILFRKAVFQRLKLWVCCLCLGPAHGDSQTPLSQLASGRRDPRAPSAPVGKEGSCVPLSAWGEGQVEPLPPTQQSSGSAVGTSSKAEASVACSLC

Row | SMILES | IC50 (Prostacyclin receptor) [nM] | remaining at 0.5 h, 5 µM [1] [%] | Drug uptake (Brain) [ng/mL] | IC50 [2] [nM] | remaining at 0.5 h, 5 µM [3] [%] | IC50 [4] [nM] | Cp (Mus musculus) [ng/mL] | IC50 [5] [nM] | remaining at 0.5 h, 5 µM [6] [%] | IC50 [7] [nM] | remaining at 0.5 h, 5 µM [8] [%] | EC50 [9] [nM] | IC50 [10] [nM] | remaining at 0.5 h, 5 µM [11] [%] | Ratio IC50 [12] | IC50 [13] [nM] | EC50 [14] [nM] | EC50 [15] [nM]
1 | Cn1cc(/C=C/C(=O)NS(=O)(=O)c2ccc(F)c(F)c2)c2c(Oc3ccc4ccccc4c3)cccc21 | 1880 | 59 | 55.7 | 3590 | 69.7 | 1420 | 3420 | 12500 | 24.6 | 12500 | 62 | 12.8 | 15.9 | 63.6 | 2.1 | 7.4 | – | –
2 | Cn1cc(/C=C/C(=O)NS(=O)(=O)c2ccc(F)c(F)c2)c2c(Oc3ccc(Cl)cc3Cl)cccc21 | – | 53.8 | – | 1970 | 104 | 3860 | – | 9600 | 30.6 | 14600 | 69 | – | 23.7 | 74.7 | 2 | 11.8 | 26.1 | –
3 | Cn1cc(/C=C/C(=O)NS(=O)(=O)c2cc(F)c(F)cc2F)c2c(Oc3ccc4ccccc4c3)cccc21 | – | – | 29.1 | – | 90.4 | – | 1518 | – | 32 | – | – | 11.6 | 28 | 91.2 | 3.1 | 9.2 | – | 8.1
